Data set [1] addresses T1, Cannabinoid receptor 2 (Homo sapiens, UniProt P34972). Nature of the data set: Displacement of [3H]CP-55,940 from human CB2 receptor expressed in CHO cell membranes. In short, it runs like this:
(§1)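 Membranes from CHO cells expressing human or murine CB2 were incubated with [3H]CP-55,940 in 50 mM Tris, 5 mM MgCl2, 2.5 mM EGTA, 0.1% fatty-acid-free BSA, pH 7.4, 1 h at 30 °C with shaking. Reaction stopped by filtration through PEI-coated GF/B. Ki from nonlinear regression using saturation-derived Kd. Ten concentrations in triplicate.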

The target of data set [2] is Cannabinoid receptor 2 (Mus musculus, UniProt P47936). Nature of the data set: Displacement of [3H]CP-55,940 from mouse CB2 receptor expressed in CHO cell membranes. In short, it runs like this: as §1
On the technique in general: In a radioligand displacement assay an active substance lowers the binding of a labelled ligand.

The target of data set [3] is T1, Cannabinoid receptor 2. In words: Activity at human CB2 receptor expressed in CHO cells assessed as cAMP accumulation incubated for 30 mins by time-resolved FRET assay. The format is functional, cell-based. In outline: (§2)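 CHO cells expressing human CB1 or CB2 were seeded 1 day before in DMEM/HT supplement/10% FCS. Medium was replaced with Krebs Ringer bicarbonate buffer containing 1 mM IBMX, 30 min at 30 °C, then compound added for 30 min at 30 °C. cAMP was read by time-resolved FRET (cAMP-Nano-TRF kit) against a standard curve from 10 μM to 0.13 nM. Ten concentrations in triplicate, single experiment.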

For data set [4], the target named is Cannabinoid receptor 1 (Homo sapiens, UniProt P21554). Nature of the data set: Activity at human CB1 receptor expressed in CHO cells assessed as cAMP accumulation incubated for 30 mins by time-resolved FRET assay. The format is functional, cell-based. In short, it runs like this: as §2
(Cyclic AMP is a second messenger, typically raised through Gs and lowered through Gi signalling.)

Data set [5] can be described thus: Lipophilicity, log D of the compound in n-octanol/phosphate buffer pH 7.4 by shake flask method. The format is physicochemical.
In data set [6] the test system is CHO. In words: Selectivity index, ratio of EC50 for human CB1 receptor expressed in CHO cells to EC50 for human CB2 receptor expressed in CHO cells. The format is cell-based.
Data set [7] is described as follows: Substrate activity at P-gp (unknown origin). The format is ADME. As to conditions: human; call rule not given here.

Molecules are shown by their SMILES.

Usually Ki stands for a measure of affinity in units of concentration, obtained from inhibition or displacement. Higher therefore signals weaker binding. The EC50 is the concentration that produces a half-maximal response. What is called logD is lipophilicity at a set pH, counting ionised and neutral species.

Cannabinoid receptor 2 (Mus musculus, UniProt P47936), sequence (P47936 whole entry): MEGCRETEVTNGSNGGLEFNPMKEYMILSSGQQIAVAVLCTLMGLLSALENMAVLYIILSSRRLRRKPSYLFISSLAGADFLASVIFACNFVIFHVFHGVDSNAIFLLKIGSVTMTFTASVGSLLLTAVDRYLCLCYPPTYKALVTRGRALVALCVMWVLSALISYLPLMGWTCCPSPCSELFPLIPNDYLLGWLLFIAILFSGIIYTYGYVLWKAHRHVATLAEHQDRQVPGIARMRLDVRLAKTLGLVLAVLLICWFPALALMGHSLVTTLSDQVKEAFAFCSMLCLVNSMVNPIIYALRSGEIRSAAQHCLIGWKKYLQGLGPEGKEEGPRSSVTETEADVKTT
T1 sequence (P34972 whole entry): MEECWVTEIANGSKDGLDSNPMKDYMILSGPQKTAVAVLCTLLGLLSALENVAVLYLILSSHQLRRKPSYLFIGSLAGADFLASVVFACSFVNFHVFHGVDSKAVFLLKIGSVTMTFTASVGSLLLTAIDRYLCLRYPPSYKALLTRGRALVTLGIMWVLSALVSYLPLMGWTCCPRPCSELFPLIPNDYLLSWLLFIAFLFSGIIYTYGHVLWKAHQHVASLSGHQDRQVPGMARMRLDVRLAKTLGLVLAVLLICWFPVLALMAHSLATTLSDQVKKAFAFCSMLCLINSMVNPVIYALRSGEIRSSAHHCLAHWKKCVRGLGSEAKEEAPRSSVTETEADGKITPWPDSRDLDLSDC
Cannabinoid receptor 1, sequence (P21554 whole entry, looked up): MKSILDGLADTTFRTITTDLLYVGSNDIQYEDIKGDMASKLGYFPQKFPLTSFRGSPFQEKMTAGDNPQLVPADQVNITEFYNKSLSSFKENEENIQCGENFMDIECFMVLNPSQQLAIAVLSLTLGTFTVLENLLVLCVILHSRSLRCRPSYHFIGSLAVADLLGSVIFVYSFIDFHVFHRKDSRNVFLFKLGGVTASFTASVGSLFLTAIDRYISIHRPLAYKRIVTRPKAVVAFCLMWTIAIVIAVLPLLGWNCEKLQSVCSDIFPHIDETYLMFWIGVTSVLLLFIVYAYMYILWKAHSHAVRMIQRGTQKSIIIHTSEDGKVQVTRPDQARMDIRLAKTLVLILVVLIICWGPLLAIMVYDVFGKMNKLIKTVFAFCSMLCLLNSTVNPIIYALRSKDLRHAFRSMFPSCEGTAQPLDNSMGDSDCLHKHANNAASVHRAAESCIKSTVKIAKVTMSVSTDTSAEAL

Consider `CCC(CC)(NC(=O)c1ccc(N2CC(F)(F)C2)c(OCC2CC2)n1)C(=O)NCCF`, for which the inhibition constant Ki in data set [1] was 774 nM; in data set [2], 403 nM. Also, the figures for the EC50 in data set [3] and in data set [4] were 27 nM and over 10000 nM, respectively.
For the molecule `CC(C)(Cc1nnc(-c2ccc(F)cc2)o1)NC(=O)c1ccc(N2CC(F)(F)C2)c(OCC2CC2)n1`, the Ki was determined as 3030 nM in data set [1] and 1050 nM in data set [2]. Further, the EC50 in data set [4] is over 10000 nM.
Regarding `CC(C)(Cc1nnc(-c2ccc(F)cc2)o1)NC(=O)c1ccc(C2CCCC2)c(OCC2CC2)n1`, the inhibitory constant (Ki) in data set [1] was 416 nM; in data set [2] it was 403 nM. Also, the EC50 in data set [4] is over 10000 nM.
Turning to `COC1CN(c2ccc(C(=O)NC(C)(C)Cc3nnc(C4CCC4)o3)nc2OCC2CC2)C1`, the logD in data set [5] was found to be 3.37. Further, the EC50 in data set [3] was 4010 nM; in data set [4] it was over 10000 nM.
Regarding `CCOCCOCC(C)(C)c1cc(NC(=O)c2ccc(C3CCCC3)c(OCC3CC3)n2)on1`, the Ki came to 264 nM in data set [1] and 11.7 nM in data set [2]. Further, the EC50 in data set [4] is over 10000 nM.
With `COCCOCC(C)(C)c1cc(NC(=O)c2ccc(C3CCCC3)c(OCC3CC3)n2)on1`, the results for the inhibition constant Ki in data set [1] and in data set [2] were 294 nM and 12.7 nM, respectively. Also, in data set [4], the EC50 was over 10000 nM.
For `CCOC(=O)C(CC)(CC)NC(=O)c1ccc(N2CC(OC)C2)c(OCC2CC2)n1`, the Ki came to 2.5 nM in data set [1] and 1.8 nM in data set [2]. For the same molecule, the EC50 in data set [3] was 4.4 nM; in data set [4] it was over 10000 nM. For the same molecule, the Ratio EC50 was over 1000 in data set [6] and 150 in data set [6] (tested as the 11C-labelled form).
With `COC1CN(c2ccc(C(=O)NC3(CC(N)=O)COC3)nc2OCC2CC2)C1`, the logD in data set [5] came to 1.7. Also, the Ki came to 1020 nM in data set [1] and 3110 nM in data set [2]. The EC50 in data set [4] is over 10000 nM.
Molecule `CCC(CC)(NC(=O)c1ccc(N2CC(OC)C2)c(OCC2CC2)n1)C(=O)NCCF` had a logD in data set [5] of 3.43. Besides, the Ki came to 902 nM in data set [1] and 421 nM in data set [2]. For the same molecule, the EC50 in data set [3] was 281 nM; in data set [4], over 10000 nM.
Turning to `CCOC(=O)C(CC)(CC)NC(=O)c1ccc(C2CCCC2)c(OCC2CC2)n1`, the Ki is 16.2 nM in data set [1] and 38.5 nM in data set [2]. Further, the EC50 in data set [3] is 2.9 nM; in data set [4], over 10000 nM.
With `CC(C)(NC(=O)c1ccc(N2CC(F)(F)C2)c(OCC2CC2)n1)c1nnc(C2CC2)o1`, the Ki in data set [1] and in data set [2] was over 10000 nM throughout. Further, the EC50 in data set [3] and in data set [4] was over 10000 nM in each case.
With `CCC(CC)(NC(=O)c1ccc(N2CC(OC)C2)c(OCC2CC2)n1)C(=O)NC`, the pH-dependent lipophilicity (logD) in data set [5] was 3.18. Further, the values for the Ki in data set [1] and in data set [2] were 170 nM and 60.4 nM, respectively. Moreover, in data set [4], the EC50 was over 10000 nM.
Consider `CC(C)(NC(=O)c1ccc(N2CC(F)(F)C2)c(OCC2CC2)n1)c1nnc(-c2cccnc2)o1`, for which the Ki in data set [1] and in data set [2] was over 10000 nM in each case. In addition, the EC50 in data set [3] was 396 nM; in data set [4], over 10000 nM.
`COC1CN(c2ccc(C(=O)NCC3(O)CCCCC3)nc2OCC2CC2)C1`: the Ki is 2870 nM in data set [1] and 2230 nM in data set [2]. In addition, in data set [4], the EC50 is over 10000 nM.
`CCC(CC)(NC(=O)c1ccc(N2CC(OC)C2)c(OCC2CC2)n1)C(=O)NCCCF` gave a logD in data set [5] of 3.67. Further, the values for the Ki in data set [1] and in data set [2] were 2060 nM and 5260 nM, respectively. The EC50 in data set [4] was over 10000 nM.
In the case of `CC(C)(NC(=O)c1ccc(N2CC(F)(F)C2)c(OCC2CC2)n1)c1nnc(-c2ccccc2)o1`, the Ki in data set [1] is 3960 nM; in data set [2], over 10000 nM. Moreover, the EC50 in data set [3] and in data set [4] was over 10000 nM each time.
`CCC(CC)(NC(=O)c1ccc(N2CC(OC)C2)c(OCC2CC2)n1)C(=O)N1CC(F)C1` yielded a logD in data set [5] of 3.25. Further, the Ki in data set [1] is 18.3 nM; in data set [2], 6.9 nM. The figures for the half-maximal effective concentration (EC50) in data set [3] and in data set [4] were 4.4 nM and over 10000 nM, respectively. For the same molecule, in data set [6], the Ratio EC50 is over 1000. Also, the result in data set [7] was Active.
The molecule `CCC(CC)(NC(=O)c1ccc(N2CC(F)(F)C2)c(OCC2CC2)n1)C(=O)NC` returned a logD in data set [5] of 3.76. Moreover, the Ki in data set [1] is 179 nM; in data set [2], 245 nM. The EC50 in data set [3] was 4.3 nM; in data set [4] it was over 10000 nM.
With `COC1CN(c2ccc(C(=O)NC(C)(C)Cc3nnc(-c4ccc(F)cc4)o3)nc2OCC2CC2)C1`, the Ki in data set [1] is 466 nM; in data set [2], 504 nM. Also, the EC50 in data set [3] was 1810 nM; in data set [4], over 10000 nM.

Values taken from ChEMBL document CHEMBL3580634, “Discovery of a high affinity and selective pyridine analog as a potential positron emission tomography imaging agent for cannabinoid type 2 receptor” (J Med Chem, 2015).
